The source made the active and inactive calls. The rule behind the calls is not given here.
How the values were obtained:
[1] = target: T1, Glucose-dependent insulinotropic receptor (Homo sapiens, UniProt Q8TDV5); test: Agonist activity at recombinant human GPR119 expressed in HEK293 cells assessed as increase in intracellular cAMP accumulation measured after 30 mins; type: functional, cell-based
T1 sequence (Q8TDV5 whole entry): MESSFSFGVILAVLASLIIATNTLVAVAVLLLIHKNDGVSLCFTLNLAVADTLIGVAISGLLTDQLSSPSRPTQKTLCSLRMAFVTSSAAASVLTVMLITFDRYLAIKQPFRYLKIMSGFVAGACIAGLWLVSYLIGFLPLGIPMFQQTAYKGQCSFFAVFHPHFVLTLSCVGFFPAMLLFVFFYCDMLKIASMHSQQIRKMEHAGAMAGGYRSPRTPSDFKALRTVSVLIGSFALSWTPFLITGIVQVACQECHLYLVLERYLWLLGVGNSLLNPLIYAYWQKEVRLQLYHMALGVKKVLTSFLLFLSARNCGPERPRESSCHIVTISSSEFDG

[2] = target: T2, Glucose-dependent insulinotropic receptor (Homo sapiens) (UniProt Q8TDV5); test: Agonist activity at recombinant human GPR119 expressed in HEK293 cells assessed as increase in intracellular cAMP accumulation measured after 30 mins relative to oleoylethanolamide; type: functional, cell-based
T2 sequence (whole entry): T1 sequence (Q8TDV5 whole entry)

[3] = Protein binding in rat plasma; type: ADME, cell-free; details: read-out: PPB (converted)
[4] = Stability in rat liver microsomes assessed as parent compound remaining at 5 uM measured after 1 hr; type: ADME, Microsome; details: read-out: Stability
Procedure, shortened: (§1)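 Compound at 5 μM incubated 1 hour with human or rat liver microsomes (0.2 mg/mL); percent of parent remaining reported.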

[5] = Protein binding in human plasma; type: ADME, cell-free; details: read-out: PPB (converted)
[6] = Stability in human liver microsomes assessed as parent compound remaining at 5 uM measured after 1 hr; type: ADME, Microsome; details: read-out: Stability; procedure, shortened: as §1
Cytochrome P450 2C8 = target: T3, Cytochrome P450 2C8 (Homo sapiens, UniProt P10632); test: Inhibition of CYP2C8 (unknown origin); type: ADME
T3 sequence (P10632 whole entry): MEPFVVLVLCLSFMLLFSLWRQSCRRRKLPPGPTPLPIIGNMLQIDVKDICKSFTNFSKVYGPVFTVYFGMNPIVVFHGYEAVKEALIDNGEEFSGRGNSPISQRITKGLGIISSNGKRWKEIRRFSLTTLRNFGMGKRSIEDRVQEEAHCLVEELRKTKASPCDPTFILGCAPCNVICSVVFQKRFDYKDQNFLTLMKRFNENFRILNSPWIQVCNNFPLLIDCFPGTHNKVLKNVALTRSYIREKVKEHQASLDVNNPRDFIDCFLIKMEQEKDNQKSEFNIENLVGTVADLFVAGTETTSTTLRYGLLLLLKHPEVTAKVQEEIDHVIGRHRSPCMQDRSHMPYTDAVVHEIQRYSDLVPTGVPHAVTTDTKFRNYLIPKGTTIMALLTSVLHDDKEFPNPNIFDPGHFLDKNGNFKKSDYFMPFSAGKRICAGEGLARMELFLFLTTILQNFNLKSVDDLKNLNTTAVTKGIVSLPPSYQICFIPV

Rattus norvegicus [7] = test: Hypoglycemic activity in Sprague-Dawley rat assessed as reduction in plasma insulin level at 1 to 3 mg/kg, po treated for 16 hrs prior to glucose stimulation and measured up to 1 hr by ELISA; type: functional, organism-based
Procedure, shortened: (§2)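 Overnight-fasted 7-week-old Sprague-Dawley rats dosed by oral gavage; 16 h later glucose 1 g/kg given intraperitoneally. Tail-vein blood drawn before and at 10, 30, 60 min after loading; glucose followed up to 2 h. Plasma glucose by automatic analyzer, insulin by rat insulin ELISA; glucose AUC calculated.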

Rattus norvegicus [8] = test: Effect on plasma glucose level in Sprague-Dawley rat at 1 to 3 mg/kg, po measured after 16 hrs; type: ADME, organism-based; details: in vivo; procedure, shortened: as §2
Cytochrome P450 1A2 = target: T4, Cytochrome P450 1A2 (Homo sapiens, UniProt P05177); test: Inhibition of CYP1A2 (unknown origin); type: ADME
T4 sequence (P05177 whole entry): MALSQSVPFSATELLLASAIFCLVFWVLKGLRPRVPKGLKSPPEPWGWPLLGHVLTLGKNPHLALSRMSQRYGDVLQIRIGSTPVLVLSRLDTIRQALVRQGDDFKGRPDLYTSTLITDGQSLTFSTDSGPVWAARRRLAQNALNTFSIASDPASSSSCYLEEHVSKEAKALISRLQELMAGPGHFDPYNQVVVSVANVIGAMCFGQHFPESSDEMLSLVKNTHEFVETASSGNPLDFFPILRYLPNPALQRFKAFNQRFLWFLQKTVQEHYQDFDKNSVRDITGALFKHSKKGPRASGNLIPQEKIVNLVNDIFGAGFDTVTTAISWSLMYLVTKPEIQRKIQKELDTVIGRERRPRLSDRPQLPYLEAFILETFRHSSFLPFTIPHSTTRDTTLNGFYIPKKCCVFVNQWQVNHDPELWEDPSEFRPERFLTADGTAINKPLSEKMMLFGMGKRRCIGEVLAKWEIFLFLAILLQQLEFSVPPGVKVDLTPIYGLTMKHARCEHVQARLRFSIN

Cytochrome P450 2C19 = Cytochrome P450 2C19 (Homo sapiens, UniProt P33261); test: Inhibition of CYP2C19 (unknown origin); type: ADME
Sequence of Cytochrome P450 2C19 (P33261 whole entry): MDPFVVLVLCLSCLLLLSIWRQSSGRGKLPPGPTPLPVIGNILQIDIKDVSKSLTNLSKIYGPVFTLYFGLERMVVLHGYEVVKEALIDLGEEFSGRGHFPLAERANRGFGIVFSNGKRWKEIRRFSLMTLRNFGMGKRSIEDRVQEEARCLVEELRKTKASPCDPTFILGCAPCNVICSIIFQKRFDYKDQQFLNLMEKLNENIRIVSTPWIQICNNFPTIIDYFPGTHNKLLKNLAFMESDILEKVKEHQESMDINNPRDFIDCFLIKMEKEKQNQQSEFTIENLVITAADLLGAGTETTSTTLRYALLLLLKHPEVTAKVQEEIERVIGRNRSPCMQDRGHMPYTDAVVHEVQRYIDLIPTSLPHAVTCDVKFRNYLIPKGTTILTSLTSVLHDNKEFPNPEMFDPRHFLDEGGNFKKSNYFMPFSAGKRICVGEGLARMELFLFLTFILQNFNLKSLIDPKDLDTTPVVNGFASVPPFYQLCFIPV

Rattus norvegicus [9] = test: Hypoglycemic activity in Sprague-Dawley rat assessed as reduction in plasma glucose AUC at 1 mg/kg, po treated for 16 hrs prior to glucose stimulation and measured up to 2 hrs by IPGTT relative to control; type: functional; set-up: scale not given: the % may be the effect or the level left; procedure, shortened: as §2
Cytochrome P450 3A4 = Cytochrome P450 3A4 (Homo sapiens, UniProt P08684); test: Inhibition of CYP3A4 (unknown origin); type: ADME
Sequence of Cytochrome P450 3A4 (P08684 whole entry): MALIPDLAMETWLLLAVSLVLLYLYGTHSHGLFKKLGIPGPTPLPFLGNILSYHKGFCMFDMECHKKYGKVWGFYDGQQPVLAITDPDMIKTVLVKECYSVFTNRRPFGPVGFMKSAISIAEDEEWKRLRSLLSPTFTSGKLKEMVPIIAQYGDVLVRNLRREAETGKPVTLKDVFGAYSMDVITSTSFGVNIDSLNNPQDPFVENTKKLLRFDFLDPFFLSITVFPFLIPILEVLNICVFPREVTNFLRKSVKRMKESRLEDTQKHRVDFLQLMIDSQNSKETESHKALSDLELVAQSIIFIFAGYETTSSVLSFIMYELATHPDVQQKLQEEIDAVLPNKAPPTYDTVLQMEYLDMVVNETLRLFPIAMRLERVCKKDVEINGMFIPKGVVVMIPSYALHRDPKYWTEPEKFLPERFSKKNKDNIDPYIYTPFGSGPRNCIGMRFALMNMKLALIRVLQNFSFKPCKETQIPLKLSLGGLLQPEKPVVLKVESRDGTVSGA

[10] = Clearance in Sprague-Dawley rat at 1 mg/kg, iv; type: ADME, organism-based; details: in vivo
Procedure, shortened: (§3)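 Sprague-Dawley rats given 1 mg/kg intravenously or 3 mg/kg orally; t1/2β, CL, Vdss and MRT from IV dosing, oral bioavailability from PO dosing.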

[11] = MRT in Sprague-Dawley rat at 1 mg/kg, iv; type: ADME, organism-based; details: in vivo; procedure, shortened: as §3
[12] = Terminal half life in Sprague-Dawley rat at 1 mg/kg, iv; type: ADME, organism-based; details: in vivo, read-out: beta t1/2 (converted); procedure, shortened: as §3
Rattus norvegicus [13] = test: Hypoglycemic activity in Sprague-Dawley rat assessed as reduction in plasma glucose level at 1 to 3 mg/kg, po treated for 16 hrs prior to glucose stimulation and measured up to 2 hrs by IPGTT; type: functional, organism-based; procedure, shortened: as §2
Rattus norvegicus [14] = test: Effect on plasma insulin level in Sprague-Dawley rat at 1 to 3 mg/kg, po measured after 16 hrs by ELISA; type: ADME, organism-based; details: in vivo; procedure, shortened: as §2
Cytochrome P450 2C9 = Cytochrome P450 2C9 (Homo sapiens, UniProt P11712); test: Inhibition of CYP2C9 (unknown origin); type: ADME
Sequence of Cytochrome P450 2C9 (P11712 whole entry): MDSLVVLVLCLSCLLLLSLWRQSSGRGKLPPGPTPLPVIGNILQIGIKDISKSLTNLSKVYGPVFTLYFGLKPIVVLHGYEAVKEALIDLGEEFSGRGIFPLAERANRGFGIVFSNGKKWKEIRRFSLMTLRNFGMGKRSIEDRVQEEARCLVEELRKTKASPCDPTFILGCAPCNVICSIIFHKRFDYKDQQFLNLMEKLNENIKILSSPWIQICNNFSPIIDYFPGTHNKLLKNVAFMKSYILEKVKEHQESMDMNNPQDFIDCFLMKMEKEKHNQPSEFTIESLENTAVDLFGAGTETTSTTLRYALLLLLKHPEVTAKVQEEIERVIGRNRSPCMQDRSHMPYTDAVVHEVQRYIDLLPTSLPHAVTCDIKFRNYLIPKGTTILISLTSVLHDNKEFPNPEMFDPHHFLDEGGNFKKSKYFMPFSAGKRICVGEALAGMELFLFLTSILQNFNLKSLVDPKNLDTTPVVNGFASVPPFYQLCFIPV

[15] = Oral bioavailability in Sprague-Dawley rat at 3 mg/kg; type: ADME, organism-based; details: in vivo; procedure, shortened: as §3
Rattus norvegicus [16] = test: Hypoglycemic activity in Sprague-Dawley rat assessed as reduction in plasma glucose AUC at 3 mg/kg, po treated for 16 hrs prior to glucose stimulation and measured up to 2 hrs by IPGTT relative to control; type: functional; set-up: scale not given: the % may be the effect or the level left; procedure, shortened: as §2
[17] = Volume of distribution at steady state in Sprague-Dawley rat at 1 mg/kg, iv; type: ADME, organism-based; details: in vivo, read-out: Vdss; procedure, shortened: as §3
Cytochrome P450 2D6 = Cytochrome P450 2D6 (Homo sapiens, UniProt P10635); test: Inhibition of CYP2D6 (unknown origin); type: ADME
Sequence of Cytochrome P450 2D6 (P10635 whole entry): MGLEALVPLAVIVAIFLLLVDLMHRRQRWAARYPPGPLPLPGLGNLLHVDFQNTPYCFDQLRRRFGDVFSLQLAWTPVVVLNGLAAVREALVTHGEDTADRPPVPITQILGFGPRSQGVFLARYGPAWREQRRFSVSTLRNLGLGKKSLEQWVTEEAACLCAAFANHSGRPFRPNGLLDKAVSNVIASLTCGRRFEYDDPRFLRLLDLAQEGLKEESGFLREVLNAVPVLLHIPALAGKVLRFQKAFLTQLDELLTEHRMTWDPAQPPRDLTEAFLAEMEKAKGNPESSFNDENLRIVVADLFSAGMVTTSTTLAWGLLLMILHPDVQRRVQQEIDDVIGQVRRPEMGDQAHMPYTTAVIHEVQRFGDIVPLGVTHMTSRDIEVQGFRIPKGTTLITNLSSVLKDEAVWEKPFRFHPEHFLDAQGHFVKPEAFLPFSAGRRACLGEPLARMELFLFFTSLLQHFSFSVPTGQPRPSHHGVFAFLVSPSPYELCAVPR

Row | Compound | EC50 [1] [nM] | %max [2] [%] | remaining at 1 h, 5 µM [4] [%] | remaining at 1 h, 5 µM [6] [%] | also measured
1 | CC(O[C@H]1CC[C@]2(CC1)COC(C)(C)C2)c1nc(-c2ccc(CS(C)(=O)=O)cc2)no1 (mixture of isomers) | 426 | 120 | – | – | –
2 | CC(O[C@H]1CC[C@]2(CC1)COC(C)(C)C2)c1nc(-c2ccc(CC(=O)N(C)C)c(F)c2)no1 (mixture of isomers) | 69 | 131 | – | – | –
3 | C[C@@H](O[C@H]1CC[C@]2(CC1)COC(C)(C)C2)c1nc(-c2cc(F)c(CS(C)(=O)=O)c(F)c2)no1 | 5 | 109 | 83 | 65 | fraction unbound [3]: 0.06; fraction unbound [5]: 0.035
4 | C[C@H](O[C@H]1CC[C@]2(CC1)COC(C)(C)C2)c1nc(-c2ccc(CS(C)(=O)=O)c(F)c2)no1 | 430 | 106 | – | – | –
5 | C[C@@H](O[C@H]1CC[C@]2(CCC(F)(F)CO2)CC1)c1nc(-c2cc(F)c(CS(C)(=O)=O)c(F)c2)no1 | 6 | 112 | 98 | 98 | IC50 (Cytochrome P450 2C8): > 50000 nM; Activity (Rattus norvegicus [7]): Active; Activity (Rattus norvegicus [8]): Non-Toxic; IC50 (Cytochrome P450 1A2): > 50000 nM; IC50 (Cytochrome P450 2C19): > 50000 nM; Activity (Rattus norvegicus [9]): 10%; IC50 (Cytochrome P450 3A4): > 50000 nM; clearance [10]: 8.33 mL/min/kg; MRT [11]: 6.4 h; half-life [12]: 5.1 h; Activity (Rattus norvegicus [13]): Active; Activity (Rattus norvegicus [14]): Non-Toxic; IC50 (Cytochrome P450 2C9): > 50000 nM; bioavailability [15]: 43%; Activity (Rattus norvegicus [16]): 12%; Vd [17]: 3.5 L/kg; IC50 (Cytochrome P450 2D6): > 50000 nM
6 | CC(O[C@H]1CC[C@]2(CCCCO2)CC1)c1nc(-c2ccc(CS(C)(=O)=O)c(F)c2)no1 (stereo partly specified) | 86 | 112 | 64 | 39 | –
7 | CC(O[C@H]1CC[C@]2(CCC(C)(C)CO2)CC1)c1nc(-c2ccc(CS(C)(=O)=O)c(F)c2)no1 (stereo partly specified) | 25 | 109 | 56 | 0 | –
8 | CC(O[C@H]1CC[C@]2(CC1)COC(C)(C)C2)c1nc(-c2ccc(CS(C)(=O)=O)c(F)c2)no1 (mixture of isomers) | 44 | 130 | 86 | 62 | –
9 | CC(O[C@H]1CC[C@]2(CC1)COC(C)(C)C2)c1nc(-c2ccc(C(=O)N(C)C)c(F)c2)no1 (mixture of isomers) | 2460 | 86 | – | – | –
10 | CC(O[C@H]1CC[C@@]2(CC1)CC(C)(C)CCO2)c1nc(-c2ccc(CS(C)(=O)=O)c(F)c2)no1 (stereo partly specified) | 29 | 113 | 53 | 0 | –
11 | CC(O[C@H]1CC[C@]2(CC1)COC(C)(C)C2)c1nc(-c2ccc(S(C)(=O)=O)c(F)c2)no1 (mixture of isomers) | – | 109 | – | – | –
12 | C[C@@H](O[C@H]1CC[C@]2(CC1)COC(C)(C)C2)c1nc(-c2ccc(CS(C)(=O)=O)c(F)c2F)no1 | 301 | 77 | – | – | –
13 | C[C@@H](O[C@H]1CC[C@]2(CC1)COC(C)(C)C2)c1nc(-c2cc(F)c(CS(C)(=O)=O)cc2F)no1 | 64 | 118 | – | – | –
14 | CC(O[C@H]1CC[C@]2(CCCO2)CC1)c1nc(-c2ccc(CS(C)(=O)=O)c(F)c2)no1 (stereo partly specified) | 720 | 114 | 54 | 49 | –
15 | CC1(C)C[C@]2(CC[C@H](OCc3nc(-c4ccc(S(C)(=O)=O)c(F)c4)no3)CC2)CO1 | 261 | 103 | – | – | –
16 | C[C@@H](O[C@H]1CC[C@@]2(CC1)CC(F)(F)CO2)c1nc(-c2cc(F)c(CS(C)(=O)=O)c(F)c2)no1 | 7 | 116 | 85 | 83 | –
17 | CC(O[C@H]1CC[C@@]2(CC1)CC(C)(C)CO2)c1nc(-c2ccc(CS(C)(=O)=O)c(F)c2)no1 (stereo partly specified) | 31 | 115 | 55 | 15 | –
18 | C[C@@H](O[C@H]1CC[C@]2(CC1)COC(C)(C)C2)c1nc(-c2ccc(CS(C)(=O)=O)c(F)c2)no1 | 27 | 106 | – | – | –
19 | C[C@@H](O[C@H]1CC[C@@]2(CC1)CC(F)(F)CCO2)c1nc(-c2cc(F)c(CS(C)(=O)=O)c(F)c2)no1 | 27 | 106 | 91 | 97 | –
